Bioassay records: PubChem BioAssay, several laboratories
PfGluPho inh = PfG6PD (Plasmodium falciparum) enzyme inhibition; PfGluPho enzyme, NADPH resazurin-diaphorase fluorescence; inhibition, % at 20 µM; actives 0.78% (n = 350,000); AID 504690;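 active means inhibition reaching at least a set limit at 20 µM in the primary screen, cut at about 59% in these data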
Beta2AR agonist = activates human beta-2 adrenergic receptor causing internalization; P07550; Am2.2-beta2AR cells, FAP receptor internalization, flow cytometry; response, % (test concentration not listed); actives 0.43% (n = 340,000); AID 504454;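 active means response above a set limit, near 3 SD of response in nonfluorescent compounds, cut at about 42% in these data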
H9c2 protect = myocardial damage modulation in H9c2 cells | H9c2 cardiomyocytes, H2O2 injury protection, ATPLite, 2 h | protection from H2O2 cell death, % at 20 µM | actives 0.63% (n = 360,000);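 active means compounds giving at least 50% protection of heart cells from peroxide-induced death in the single-dose screen, raw or plate-pattern-corrected value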
UCH37 DUB inh = blocks the human deubiquitinase UCH37 | Q9Y5K5 | actives 0.33% (n = 330,000) | AID 588478 | inhibition, % (no concentration beside the values) | purified proteasome/UCH37, Ub-AMC cleavage fluorescence;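 active means mean inhibition over replicate wells above about 20%, limit read from the data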
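assay system = human UCH37 enzyme supplied as purified proteasome complex | amount = proteasome at 0.15 nM in the dispensed enzyme solution | schedule = 30 min compound-proteasome preincubation then 25 min substrate reaction, room temperature | measured by = fluorescence, ex 355 nm, em 460 nm | benchmarks = no-proteasome wells (full inhibition) and compound-free wells (no inhibition)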
aDG glyco act = alpha-DG glycosylation activation; Pro5-aDG cells, alpha-DG glycosylation AlphaScreen (IIH6); 0% Pro5, 100% B10-LARGE cell signal; activation, % at 10 µM; actives 0.22% (n = 360,000); AID 624168;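 active means activation of at least 8% versus controls, or a plate z-score of at least 8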;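 further: Pro5 are CHO cells carrying HIG-tagged alpha-DG that lacks glycosylation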
HKDC1 inhibitor = blocks human hexokinase HKDC1 activity; recombinant HKDC1, G6PDH/diaphorase resazurin coupled fluorescence; inhibition, % at 20 µM; actives 0.16% (n = 340,000); AID 493160;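 active means inhibition above about 35% when tested at 20 µM, limit read from the data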
Target sequence (Q2TB90 whole entry, looked up): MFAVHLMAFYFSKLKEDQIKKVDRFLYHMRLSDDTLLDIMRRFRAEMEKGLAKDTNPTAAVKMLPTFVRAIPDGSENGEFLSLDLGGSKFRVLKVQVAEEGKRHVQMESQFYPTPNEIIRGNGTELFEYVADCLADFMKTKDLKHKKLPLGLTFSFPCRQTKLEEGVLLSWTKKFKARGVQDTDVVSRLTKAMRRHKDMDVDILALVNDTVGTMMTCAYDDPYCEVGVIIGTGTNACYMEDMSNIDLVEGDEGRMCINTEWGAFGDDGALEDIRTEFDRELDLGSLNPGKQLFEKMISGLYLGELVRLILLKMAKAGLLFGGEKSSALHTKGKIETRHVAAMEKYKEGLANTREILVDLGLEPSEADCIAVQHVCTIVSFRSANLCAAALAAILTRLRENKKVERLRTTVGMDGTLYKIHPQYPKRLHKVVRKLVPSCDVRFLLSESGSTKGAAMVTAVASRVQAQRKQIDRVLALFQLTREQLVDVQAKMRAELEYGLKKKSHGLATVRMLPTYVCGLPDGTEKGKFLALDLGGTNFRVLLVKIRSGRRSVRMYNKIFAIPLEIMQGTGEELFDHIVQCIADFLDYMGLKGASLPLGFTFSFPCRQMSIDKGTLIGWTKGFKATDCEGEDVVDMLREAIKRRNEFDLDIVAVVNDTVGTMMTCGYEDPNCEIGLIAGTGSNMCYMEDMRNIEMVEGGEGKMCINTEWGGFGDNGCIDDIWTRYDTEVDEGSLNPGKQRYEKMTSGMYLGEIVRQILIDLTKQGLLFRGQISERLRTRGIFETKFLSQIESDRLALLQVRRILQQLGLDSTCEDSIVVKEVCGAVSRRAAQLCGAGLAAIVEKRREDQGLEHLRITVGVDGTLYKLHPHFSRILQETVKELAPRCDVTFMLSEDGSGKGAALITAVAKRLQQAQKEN
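Assay system – recombinant HKDC1 (HK5) hexokinase enzyme, produced in-house · Input – HKDC1 at 5 µg/mL · Reagent – glucose plus 1 mM ATP as hexokinase substrates · Timing – 90 min reaction incubation at room temperature, dark · Measured by – G6PDH/diaphorase-coupled fluorescence, 1 mM NADP, 100 µM resazurin, 525/613 nm · Benchmarks – DMSO-enzyme wells negative, buffer-substituted wells positive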
Each line names hits and unclear results; the compound was inactive in the other large screens. Sampled rows, rich in hits. Any-hit rate of the full collection: about 2.1%.

S=c1[nH]nc(-c2ccco2)n1N=Cc1ccc(Cl)cc1Cl	none (no result: PfGluPho inh, Beta2AR agonist, H9c2 protect, aDG glyco act, HKDC1 inhibitor)
Cc1ccc(-c2nn(-c3ccccc3)cc2/C=N/NC(=O)CSc2nnc(C)n2-c2ccccc2)cc1	Beta2AR agonist 89 (no result: UCH37 DUB inh)
COc1ccc(-c2nnc(NC(=O)c3ccc(F)cc3)o2)cc1	H9c2 protect 67.8
CCCn1c(NN=C(C)/C=C/c2ccccc2)nc2c1c(=O)[nH]c(=O)n2C	none (no result: PfGluPho inh, Beta2AR agonist, H9c2 protect, aDG glyco act, HKDC1 inhibitor)
COc1cc(C=NN(c2ccccc2)c2ccccc2)ccc1O	none (no result: PfGluPho inh, Beta2AR agonist, H9c2 protect, aDG glyco act, HKDC1 inhibitor)
CCc1sc(N(C(=O)Cc2ccccc2)c2ccc(F)cc2)nc1-c1ccccc1	UCH37 DUB inh 24.3
O=[N+]([O-])c1ccc(O)c(C=NNc2ncnc3c2cnn3-c2ccccc2)c1	none (no result: PfGluPho inh, Beta2AR agonist, H9c2 protect, aDG glyco act, HKDC1 inhibitor)
O=C(CCc1ccccc1)NN=Cc1cccc(O)c1	none (no result: PfGluPho inh, Beta2AR agonist, H9c2 protect, aDG glyco act, HKDC1 inhibitor)
CNC(=S)NN=Cc1cc(Br)cc(Br)c1O	none (no result: PfGluPho inh, Beta2AR agonist, H9c2 protect, aDG glyco act, HKDC1 inhibitor)
O=C(Nc1ccc(N2CCOCC2)cc1)Nc1ccc2nc(-c3ccco3)c(-c3ccco3)nc2c1	H9c2 protect 63
O=C(CCc1nc2ccccc2c(=O)[nH]1)Nc1nnc(SCc2ccc(Cl)cc2)s1	none
Cc1ccsc1C=Nn1c(COc2ccccc2)n[nH]c1=S	none (no result: PfGluPho inh, Beta2AR agonist, H9c2 protect, aDG glyco act, HKDC1 inhibitor)
Cc1nn(CC(=O)N2CCCC2)c(=O)c2nn(-c3ccccc3)c(C)c12	none
CC1=NC(=O)C(N=Nc2ccccc2C(=O)O)N1c1ccccc1 (stereo not given)	UCH37 DUB inh 20.7
O=C(CSCc1ccc([N+](=O)[O-])cc1)NN=Cc1ccncc1	none (no result: PfGluPho inh, Beta2AR agonist, H9c2 protect, aDG glyco act, HKDC1 inhibitor)
Cc1ccc(-c2nn3c(C)nnc3s2)cc1NC(=O)COc1ccc(Cl)cc1	H9c2 protect 50.3
C=CS(=O)(=O)c1ccc(Oc2ccc(S(=O)(=O)C=C)cc2)cc1	Beta2AR agonist 42.4
Cc1ncc(CO)c2c1Oc1nc(-c3ccccc3)nc(SCC(=O)N3CCCCC3)c1C2	H9c2 protect 74.4
COc1ccc(-c2cn3c(C)c(C(=O)Nc4cccc(C)n4)sc3n2)cc1	PfGluPho inh 62.2
COc1ccccc1/C=C1\SC(=S)N(CCC(=O)NNC(=O)c2ccccc2O)C1=O	H9c2 protect 60
O=C(CCCC(=O)Nc1cccc(Br)c1)NN=Cc1cc([N+](=O)[O-])ccc1O	none (no result: PfGluPho inh, Beta2AR agonist, H9c2 protect, aDG glyco act, HKDC1 inhibitor)
CN(C)c1ccc(C(C(=O)NCC2CCCO2)N(Cc2ccccc2)C(=O)c2snc(C(N)=O)c2N)cc1 (stereo not given)	H9c2 protect 51
COc1ccc(/C=N\NC(=O)c2cc(O)c(O)c(O)c2)cc1COc1ccc(C(=O)OCC(C)C)cc1	H9c2 protect 53 (no result: UCH37 DUB inh)
COc1cc(-c2cc(C(=O)Nc3ccncc3)c3ccccc3n2)cc(OC)c1OC	none
CCc1ccc(C(=O)C(C)OC(=O)Cn2[nH]c(=O)c3ccccc3c2=O)cc1 (stereo not given)	none
O=C(O)C1CC(c2ccccc2)=NO1 (stereo not given)	none
COc1ccc(/C=N/NC(=O)c2cccnc2)cc1CN1CCc2ccccc2C1	H9c2 protect 69 (no result: UCH37 DUB inh)
CCN(CC)S(=O)(=O)c1ccc(N2CCOCC2)c(NC(=O)c2cc(-c3ccccn3)nc3ccccc23)c1	H9c2 protect 52.2
CCOC(=O)NN=Cc1cn(Cc2ccccc2Cl)c2ccccc12	none (no result: PfGluPho inh, Beta2AR agonist, H9c2 protect, aDG glyco act, HKDC1 inhibitor)
Cc1cccc(/C=N/NC(=O)c2c(-c3ccccc3)noc2C)c1O	H9c2 protect 54.1 (no result: UCH37 DUB inh)
COc1cccc(CN(C)C(=O)c2cc(COc3ccc4ncccc4c3)on2)c1	aDG glyco act 12.8
O=S(=O)(c1ccccc1)C1(C2CC(c3ccccc3)=NO2)CC(O)C1 (stereo not given)	UCH37 DUB inh 28.5
O=C(NN=Cc1ccccc1Cl)c1ccc(F)cc1	none (no result: PfGluPho inh, Beta2AR agonist, H9c2 protect, aDG glyco act, HKDC1 inhibitor)
COc1ccc(-c2cc(C(=O)NNC3=NCCC3)c3c(C)nn(-c4ccccc4)c3n2)cc1	H9c2 protect 83.6
COc1cc(C=NO)nc(-c2ccccn2)c1	H9c2 protect 56 (no result: UCH37 DUB inh)
Nc1ccc2oc(-c3ccc4nc[nH]c4c3)nc2c1	none
COc1cccc(-c2nc3c(c(SCC(=O)N4CCOCC4)n2)Cc2c(CO)cnc(C)c2O3)c1	H9c2 protect 71.9
O=C(COc1ccc(Cl)cc1Cl)NN=Cc1ccccn1	none (no result: PfGluPho inh, Beta2AR agonist, H9c2 protect, aDG glyco act, HKDC1 inhibitor)
CC(OC(=O)Cn1[nH]c(=O)c2ccccc2c1=O)C(=O)Nc1ccccc1[N+](=O)[O-] (stereo not given)	H9c2 protect 79
CCCCSc1nc(C)cc(SCC(=O)N/N=C/c2cccc(OC)c2O)n1	H9c2 protect 52 (no result: UCH37 DUB inh)
C=CCOC(=O)C1=C[C@H](c2cn(C(C)=O)c3ccccc23)C[C@H](OCc2ccc(CO)cc2)O1	H9c2 protect 51
COc1ccc(-c2cc(=O)oc3cc(OC(=O)C4CCCCC4)ccc23)cc1	H9c2 protect 52.4
Clc1ccc2c(SCC3CO3)c3ccccc3nc2c1 (stereo not given)	Beta2AR agonist 82.5 (no result: UCH37 DUB inh)
O=C(NN=Cc1cccnc1)c1cc2ccccc2cc1O	none (no result: PfGluPho inh, Beta2AR agonist, H9c2 protect, aDG glyco act, HKDC1 inhibitor)
COc1cccc(/C=N/NC(=O)CN2CC(c3ccccc3)CC2=O)c1O (stereo not given)	H9c2 protect 56 (no result: UCH37 DUB inh)
NS(=O)(=O)c1ccc(NN=C/C=C/c2ccccc2[N+](=O)[O-])cc1	none (no result: PfGluPho inh, Beta2AR agonist, H9c2 protect, aDG glyco act, HKDC1 inhibitor)
CCCC(=O)Oc1ccc2c(C)cc(=O)oc2c1	none
O/N=C\c1ccc(-c2ccccc2)o1	none (no result: UCH37 DUB inh)
CCC1CCCCN1S(=O)(=O)c1ccc(C(=O)Nc2nnc(-c3cccs3)o2)cc1 (stereo not given)	H9c2 protect 75.1
CCOC(=O)CSc1nc2sc3c(c2c(=O)[nH]1)CC(C)(CC)OC3 (stereo not given)	none
